Test results from ChEMBL document CHEMBL4715796, “Discovery of Chromane Containing Hepatitis C Virus (HCV) NS5A Inhibitors with Improved Potency against Resistance-Associated Variants” (J Med Chem, 2016).

What was measured:
Type in all cases: cell-based
[1] = system: T1, Nonstructural protein 5A (Hepatitis C virus), Q5L478 [Y93H]; experiment: Inhibition of NS5A Y93H mutant in Hepatitis C virus subtype 1a infected in human HuH7 cells assessed as reduction in viral replication by luciferase reporter gene assay; conditions: Huh-7
T1 sequence (whole entry): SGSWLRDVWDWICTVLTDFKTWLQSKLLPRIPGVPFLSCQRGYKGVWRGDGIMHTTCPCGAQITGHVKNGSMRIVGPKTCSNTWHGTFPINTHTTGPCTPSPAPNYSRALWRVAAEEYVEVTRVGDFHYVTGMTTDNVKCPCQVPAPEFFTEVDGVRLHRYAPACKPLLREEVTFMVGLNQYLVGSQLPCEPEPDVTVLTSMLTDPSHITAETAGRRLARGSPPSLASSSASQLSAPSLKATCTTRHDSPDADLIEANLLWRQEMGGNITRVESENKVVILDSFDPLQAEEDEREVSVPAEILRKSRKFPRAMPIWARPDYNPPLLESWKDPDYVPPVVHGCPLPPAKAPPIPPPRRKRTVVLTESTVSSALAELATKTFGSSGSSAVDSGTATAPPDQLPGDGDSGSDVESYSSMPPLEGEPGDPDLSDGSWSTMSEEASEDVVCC
Method in brief: (§1)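 NS5A resistance variants engineered into GT1a-H77 or GT1b-Con1 replicons. Each variant replicon is transfected transiently by electroporation into a Huh7-derived cell line. Percent inhibition is taken from the drop in luciferase signal at each compound concentration, and EC90 is calculated from these. Values are means of at least two experiments.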

Huh-7 [2] = experiment: Inhibition of NS5A in Hepatitis C virus subtype 3a infected in human HuH7 cells assessed as reduction in viral replication by luciferase reporter gene assay
Method in brief: (§2)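 Transient replicon assay with GT1a-H77, GT1b-Con1 or chimeric replicons, electroporated into a Huh7-derived cell line. Percent inhibition of replication, read as a drop in luciferase signal, was calculated at each concentration to give EC90. Values are means of at least two experiments.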

Huh-7 [3] = experiment: Inhibition of NS5A in Hepatitis C virus subtype 2b infected in human HuH7 cells assessed as reduction in viral replication by luciferase reporter gene assay; method in brief: as §2
Huh-7 [4] = experiment: Inhibition of NS5A in Hepatitis C virus subtype 1a infected in human HuH7 cells assessed as reduction in viral replication by luciferase reporter gene assay; method in brief: as §2
[5] = system: Nonstructural protein 5A (Hepatitis C virus), Q5L478 [UNDEFINED MUTATION]; experiment: Inhibition of NS5A L31V mutant in Hepatitis C virus subtype 1a infected in human HuH7 cells assessed as reduction in viral replication by luciferase reporter gene assay; conditions: Huh-7; method in brief: as §1
Huh-7 [6] = experiment: Inhibition of NS5A in Hepatitis C virus subtype 4a infected in human HuH7 cells assessed as reduction in viral replication by luciferase reporter gene assay; method in brief: as §2
Huh-7 [7] = experiment: Inhibition of NS5A in Hepatitis C virus subtype 1b infected in human HuH7 cells assessed as reduction in viral replication by luciferase reporter gene assay; method in brief: as §2

| SMILES | EC90 [1] | EC90 (Huh-7 [2]) | EC90 (Huh-7 [3]) | EC90 (Huh-7 [4]) | EC90 [5] | EC90 (Huh-7 [6]) | EC90 (Huh-7 [7]) |
| --- | --- | --- | --- | --- | --- | --- | --- |
| COC(=O)N[C@H](C(=O)N1CCC[C@H]1c1ncc(-c2cc(F)c3c(c2)OC(c2ccc4c(c2)CC2CC2(C)O4)n2c-3cc3cc(-c4cnc([C@@H]5CCCN5C(=O)[C@@H](NC(=O)OC)C(C)C)[nH]4)ccc32)[nH]1)C(C)C (mixture of isomers) | 1 nM | 0.03 nM | 5 nM | 0.005 nM | – | – | – |
| COC(=O)N[C@H](C(=O)N1CCC[C@H]1c1ncc(-c2cc(F)c3c(c2)OC(c2ccc4c(c2)COCC4)n2c-3cc3cc(-c4cnc([C@@H]5CCCN5C(=O)[C@@H](NC(=O)OC)C(C)C)[nH]4)ccc32)[nH]1)C(C)C (stereo not given in full) | 2 nM | 0.02 nM | 4 nM | 0.003 nM | – | – | – |
| COC(=O)N[C@H](C(=O)N1CCC[C@H]1c1ncc(-c2cc(F)c3c(c2)OC(c2ccc4c(c2)OCCC4(F)F)n2c-3cc3cc(-c4cnc([C@@H]5CCCN5C(=O)[C@@H](NC(=O)OC)C(C)C)[nH]4)ccc32)[nH]1)C(C)C (stereo not given in full) | 0.7 nM | 0.007 nM | 0.2 nM | 0.002 nM | 0.01 nM | 0.002 nM | 0.002 nM |
| COC(=O)N[C@H](C(=O)N1CCC[C@H]1c1ncc(-c2cc(F)c3c(c2)OC(c2ccc4c(c2)COC4)n2c-3cc3cc(-c4cnc([C@@H]5CCCN5C(=O)[C@@H](NC(=O)OC)C(C)C)[nH]4)ccc32)[nH]1)C(C)C (stereo not given in full) | 5 nM | 0.02 nM | 2 nM | 0.003 nM | – | – | – |
| COC(=O)N[C@H](C(=O)N1CCC[C@H]1c1ncc(-c2cc(F)c3c(c2)OC(c2ccc4c(c2)CC[C@H](C)O4)n2c-3cc3cc(-c4cnc([C@@H]5CCCN5C(=O)[C@@H](NC(=O)OC)C(C)C)[nH]4)ccc32)[nH]1)C(C)C (stereo not given in full) | 3 nM | 0.01 nM | 7 nM | 0.004 nM | – | – | – |
| COC(=O)N[C@H](C(=O)N1CCC[C@H]1c1ncc(-c2cc(F)c3c(c2)OC(c2ccc4c(c2)CCCC4)n2c-3cc3cc(-c4cnc([C@@H]5CCCN5C(=O)[C@@H](NC(=O)OC)C(C)C)[nH]4)ccc32)[nH]1)C(C)C (stereo not given in full) | 2 nM | 0.01 nM | 2 nM | 0.005 nM | – | – | – |
| COC(=O)N[C@H](C(=O)N1CCC[C@H]1c1ncc(-c2cc(F)c3c(c2)OC(c2ccc4c(c2)O[C@@H](C)CC4)n2c-3cc3cc(-c4cnc([C@@H]5CCCN5C(=O)[C@@H](NC(=O)OC)C(C)C)[nH]4)ccc32)[nH]1)C(C)C (stereo not given in full) | 0.9 nM | 0.009 nM | 0.7 nM | 0.007 nM | 0.04 nM | 0.007 nM | 0.005 nM |
| COC(=O)N[C@H](C(=O)N1CCC[C@H]1c1ncc(-c2cc(F)c3c(c2)OC(c2ccc4ccccc4c2)n2c-3cc3cc(-c4cnc([C@@H]5CCCN5C(=O)[C@@H](NC(=O)OC)C(C)C)[nH]4)ccc32)[nH]1)C(C)C (stereo not given in full) | 7 nM | 0.04 nM | 1 nM | 0.02 nM | 0.2 nM | – | – |
| COC(=O)N[C@H](C(=O)N1CCC[C@H]1c1ncc(-c2cc(F)c3c(c2)OC(c2ccc4c(c2)OC(F)(F)O4)n2c-3cc3cc(-c4cnc([C@@H]5CCCN5C(=O)[C@@H](NC(=O)OC)C(C)C)[nH]4)ccc32)[nH]1)C(C)C (stereo not given in full) | 8 nM | 0.1 nM | 5 nM | 0.004 nM | 0.5 nM | – | – |
| COC(=O)N[C@H](C(=O)N1CCC[C@H]1c1ncc(-c2cc(F)c3c(c2)OC(c2ccc4c(c2)OCC(=O)N4C)n2c-3cc3cc(-c4cnc([C@@H]5CCCN5C(=O)[C@@H](NC(=O)OC)C(C)C)[nH]4)ccc32)[nH]1)C(C)C (stereo not given in full) | 3 nM | 0.01 nM | 2 nM | 0.002 nM | – | – | – |
| COC(=O)N[C@H](C(=O)N1CCC[C@H]1c1ncc(-c2cc(F)c3c(c2)OC(c2ccc4c(c2)O[C@H](C)CC4)n2c-3cc3cc(-c4cnc([C@@H]5CCCN5C(=O)[C@@H](NC(=O)OC)C(C)C)[nH]4)ccc32)[nH]1)C(C)C (stereo not given in full) | 0.7 nM | 0.01 nM | 0.9 nM | 0.003 nM | 0.02 nM | 0.005 nM | 0.005 nM |
| COC(=O)N[C@H](C(=O)N1CCC[C@H]1c1ncc(-c2cc(F)c3c(c2)OC(c2cccc4ccccc24)n2c-3cc3cc(-c4cnc([C@@H]5CCCN5C(=O)[C@@H](NC(=O)OC)C(C)C)[nH]4)ccc32)[nH]1)C(C)C (stereo not given in full) | 32 nM | 0.1 nM | 31 nM | 0.01 nM | 0.09 nM | – | – |
| COC(=O)N[C@H](C(=O)N1CCC[C@H]1c1ncc(-c2cc(F)c3c(c2)OC(c2ccc4c(c2)CC[C@@H](C)O4)n2c-3cc3cc(-c4cnc([C@@H]5CCCN5C(=O)[C@@H](NC(=O)OC)C(C)C)[nH]4)ccc32)[nH]1)C(C)C (stereo not given in full) | 2 nM | 0.02 nM | 7 nM | 0.005 nM | – | – | – |
| COC(=O)N[C@H](C(=O)N1CCC[C@H]1c1ncc(-c2cc(F)c3c(c2)OC(c2ccc4cccnc4c2)n2c-3cc3cc(-c4cnc([C@@H]5CCCN5C(=O)[C@@H](NC(=O)OC)C(C)C)[nH]4)ccc32)[nH]1)C(C)C (stereo not given in full) | 4 nM | 0.3 nM | 3 nM | 0.01 nM | 0.2 nM | – | – |
| COC(=O)N[C@H](C(=O)N1CCC[C@H]1c1ncc(-c2cc(F)c3c(c2)OC(c2ccc4c(c2)OCO4)n2c-3cc3cc(-c4cnc([C@@H]5CCCN5C(=O)[C@@H](NC(=O)OC)C(C)C)[nH]4)ccc32)[nH]1)C(C)C (stereo not given in full) | 4 nM | 1 nM | 3 nM | 0.008 nM | 0.2 nM | – | – |
| COC(=O)N[C@H](C(=O)N1CCC[C@H]1c1ncc(-c2cc(F)c3c(c2)OC(c2ccc4c(c2)OC(C)(C)CC4)n2c-3cc3cc(-c4cnc([C@@H]5CCCN5C(=O)[C@@H](NC(=O)OC)C(C)C)[nH]4)ccc32)[nH]1)C(C)C (stereo not given in full) | 1 nM | 0.02 nM | 2 nM | 0.005 nM | – | – | – |
| COC(=O)N[C@H](C(=O)N1CCC[C@H]1c1ncc(-c2cc(F)c3c(c2)OC(c2ccc4c(c2)OCC4)n2c-3cc3cc(-c4cnc([C@@H]5CCCN5C(=O)[C@@H](NC(=O)OC)C(C)C)[nH]4)ccc32)[nH]1)C(C)C (mixture of isomers) | 6 nM | 0.1 nM | 3 nM | 0.02 nM | 0.5 nM | – | – |
| COC(=O)N[C@H](C(=O)N1CCC[C@H]1c1ncc(-c2cc(F)c3c(c2)OC(c2ccc4c(c2)CCCO4)n2c-3cc3cc(-c4cnc([C@@H]5CCCN5C(=O)[C@@H](NC(=O)OC)C(C)C)[nH]4)ccc32)[nH]1)C(C)C (stereo not given in full) | 4 nM | 0.02 nM | 7 nM | 0.003 nM | – | – | – |
| COC(=O)N[C@H](C(=O)N1CCC[C@H]1c1ncc(-c2cc(F)c3c(c2)OC(c2ccc4c(c2)CCC(C)(C)O4)n2c-3cc3cc(-c4cnc([C@@H]5CCCN5C(=O)[C@@H](NC(=O)OC)C(C)C)[nH]4)ccc32)[nH]1)C(C)C (stereo not given in full) | 0.9 nM | 0.03 nM | 2 nM | 0.005 nM | – | – | – |
| COC(=O)N[C@H](C(=O)N1CCC[C@H]1c1ncc(-c2cc(F)c3c(c2)OC(c2ccc4c(c2)OCC(=O)N4)n2c-3cc3cc(-c4cnc([C@@H]5CCCN5C(=O)[C@@H](NC(=O)OC)C(C)C)[nH]4)ccc32)[nH]1)C(C)C (stereo not given in full) | 32 nM | 0.4 nM | 22 nM | 0.01 nM | – | – | – |
